pIC50: −log10 of the molar value. The source made the active and inactive calls. The rule behind the calls is not given here.
Assays:
[1] = Half life in BALB/c RAG2-/- gammaC-/- mouse at 10 mg/kg, ip measured up to 24 hrs by UPLC-triple quadrupole MS analysis; format: ADME, organism-based; conditions: in vivo
[2] = Apparent volume of distribution during terminal phase in BALB/c RAG2-/- gammaC-/- mouse at 10 mg/kg, ip measured up to 24 hrs by UPLC-triple quadrupole MS analysis; format: ADME, organism-based; conditions: in vivo, read-out: Vz/F
CYP2C19 = CYP2C19 (Homo sapiens, UniProt P33261); assay: Inhibition of CYP2C19 in human liver microsomes at 10 uM incubated for 10 mins in presence of NADPH by LC-MS/MS analysis relative to control; format: ADME
CYP2C19, sequence (P33261 whole entry): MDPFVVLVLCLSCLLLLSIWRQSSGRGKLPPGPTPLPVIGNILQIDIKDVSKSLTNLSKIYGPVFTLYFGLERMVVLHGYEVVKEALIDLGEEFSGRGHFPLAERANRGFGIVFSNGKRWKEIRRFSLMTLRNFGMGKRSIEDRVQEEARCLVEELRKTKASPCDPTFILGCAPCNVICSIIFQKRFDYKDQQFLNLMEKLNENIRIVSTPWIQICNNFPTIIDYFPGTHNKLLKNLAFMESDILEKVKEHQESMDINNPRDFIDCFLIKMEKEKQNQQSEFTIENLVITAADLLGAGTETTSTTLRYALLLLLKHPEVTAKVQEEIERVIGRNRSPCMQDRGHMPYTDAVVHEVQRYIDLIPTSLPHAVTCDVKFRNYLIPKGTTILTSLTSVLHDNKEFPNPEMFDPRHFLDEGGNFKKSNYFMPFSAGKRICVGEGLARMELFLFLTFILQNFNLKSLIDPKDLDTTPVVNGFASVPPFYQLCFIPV

[3] = Stability of the compound in human pooled hepatocytes assessed as parent compound remaining incubated for 60 mins; format: ADME, cell-based, Hepatocyte; conditions: read-out: Stabilty
[4] = biological target: Histone deacetylase (Homo sapiens) (UniProt Q13547+O15379+Q9UBN7+Q92769+Q9UQL6+Q8WUI4+Q9BY41+Q96DB2+P56524+Q9UKV0+Q969S8); assay: Inhibition of HDAC in human MM1.S cells assessed as increase in H3K9Ac at > 1 uM after 48 hrs by Western blot analysis; format: cell-based; conditions: dose microM >1, time 48.0 hrs
Method in brief: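 MM1.S cells exposed 48 h across a concentration range. Global H3K9Ac and H3K9me2 read by Western blot; run in duplicate.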

[5] = biological target: DNA (cytosine-5)-methyltransferase 1 (Homo sapiens, UniProt P26358); assay: Inhibition of human DNMT1 enzyme using polydeoxy-inosine polydeoxy-cytosine DNA as substrate incubated for 15 mins in presence of SAM by TR-FRET assay
DNA (cytosine-5)-methyltransferase 1, sequence (P26358 whole entry): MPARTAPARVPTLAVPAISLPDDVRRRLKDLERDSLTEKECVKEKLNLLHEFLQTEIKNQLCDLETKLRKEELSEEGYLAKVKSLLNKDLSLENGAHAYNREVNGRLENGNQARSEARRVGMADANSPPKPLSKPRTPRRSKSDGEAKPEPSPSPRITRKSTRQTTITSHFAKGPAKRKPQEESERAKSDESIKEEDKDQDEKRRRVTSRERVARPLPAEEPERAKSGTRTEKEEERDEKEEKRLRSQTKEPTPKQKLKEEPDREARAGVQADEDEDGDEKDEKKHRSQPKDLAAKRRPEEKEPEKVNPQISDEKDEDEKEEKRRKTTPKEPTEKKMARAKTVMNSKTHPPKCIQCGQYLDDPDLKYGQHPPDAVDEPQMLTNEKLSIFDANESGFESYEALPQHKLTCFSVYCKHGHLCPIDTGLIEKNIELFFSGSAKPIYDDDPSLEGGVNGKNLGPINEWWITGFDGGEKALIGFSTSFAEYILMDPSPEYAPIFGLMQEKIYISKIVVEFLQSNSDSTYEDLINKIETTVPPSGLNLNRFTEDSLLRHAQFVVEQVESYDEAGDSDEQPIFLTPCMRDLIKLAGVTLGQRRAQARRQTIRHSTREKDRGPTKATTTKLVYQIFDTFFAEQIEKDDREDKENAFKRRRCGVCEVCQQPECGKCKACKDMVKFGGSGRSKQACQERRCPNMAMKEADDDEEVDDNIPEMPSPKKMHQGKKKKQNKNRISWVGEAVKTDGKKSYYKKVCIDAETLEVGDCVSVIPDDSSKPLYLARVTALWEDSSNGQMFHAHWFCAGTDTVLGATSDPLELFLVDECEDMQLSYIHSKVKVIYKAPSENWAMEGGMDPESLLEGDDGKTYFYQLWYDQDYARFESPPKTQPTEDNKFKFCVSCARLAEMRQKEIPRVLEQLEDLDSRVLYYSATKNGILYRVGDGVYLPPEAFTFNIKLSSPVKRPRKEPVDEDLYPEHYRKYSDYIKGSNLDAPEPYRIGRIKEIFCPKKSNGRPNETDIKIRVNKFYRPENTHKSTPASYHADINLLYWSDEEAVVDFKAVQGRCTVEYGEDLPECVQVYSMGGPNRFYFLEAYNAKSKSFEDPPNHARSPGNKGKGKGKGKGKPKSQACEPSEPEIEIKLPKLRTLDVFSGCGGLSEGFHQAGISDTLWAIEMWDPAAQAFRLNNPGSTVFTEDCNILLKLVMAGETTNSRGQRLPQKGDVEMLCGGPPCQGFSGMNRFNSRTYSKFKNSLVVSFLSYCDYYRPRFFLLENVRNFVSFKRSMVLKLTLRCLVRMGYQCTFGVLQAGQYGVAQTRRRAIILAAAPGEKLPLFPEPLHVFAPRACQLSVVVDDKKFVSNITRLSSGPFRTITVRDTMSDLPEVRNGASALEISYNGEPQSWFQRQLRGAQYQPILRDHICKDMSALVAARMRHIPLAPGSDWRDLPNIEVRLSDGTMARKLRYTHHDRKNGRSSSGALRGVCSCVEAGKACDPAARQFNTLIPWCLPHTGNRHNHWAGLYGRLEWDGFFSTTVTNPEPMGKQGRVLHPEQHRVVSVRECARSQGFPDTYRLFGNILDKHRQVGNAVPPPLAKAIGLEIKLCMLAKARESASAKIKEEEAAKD

[6] = biological target: T1, Protein deacetylase HDAC6 (Homo sapiens, UniProt Q9UBN7); assay: Inhibition of full length human N-terminal GST-tagged HDAC6 using fluorogenic acetylated peptide as substrate incubated for 30 mins by fluorescence plate reader assay
T1 sequence (Q9UBN7 whole entry): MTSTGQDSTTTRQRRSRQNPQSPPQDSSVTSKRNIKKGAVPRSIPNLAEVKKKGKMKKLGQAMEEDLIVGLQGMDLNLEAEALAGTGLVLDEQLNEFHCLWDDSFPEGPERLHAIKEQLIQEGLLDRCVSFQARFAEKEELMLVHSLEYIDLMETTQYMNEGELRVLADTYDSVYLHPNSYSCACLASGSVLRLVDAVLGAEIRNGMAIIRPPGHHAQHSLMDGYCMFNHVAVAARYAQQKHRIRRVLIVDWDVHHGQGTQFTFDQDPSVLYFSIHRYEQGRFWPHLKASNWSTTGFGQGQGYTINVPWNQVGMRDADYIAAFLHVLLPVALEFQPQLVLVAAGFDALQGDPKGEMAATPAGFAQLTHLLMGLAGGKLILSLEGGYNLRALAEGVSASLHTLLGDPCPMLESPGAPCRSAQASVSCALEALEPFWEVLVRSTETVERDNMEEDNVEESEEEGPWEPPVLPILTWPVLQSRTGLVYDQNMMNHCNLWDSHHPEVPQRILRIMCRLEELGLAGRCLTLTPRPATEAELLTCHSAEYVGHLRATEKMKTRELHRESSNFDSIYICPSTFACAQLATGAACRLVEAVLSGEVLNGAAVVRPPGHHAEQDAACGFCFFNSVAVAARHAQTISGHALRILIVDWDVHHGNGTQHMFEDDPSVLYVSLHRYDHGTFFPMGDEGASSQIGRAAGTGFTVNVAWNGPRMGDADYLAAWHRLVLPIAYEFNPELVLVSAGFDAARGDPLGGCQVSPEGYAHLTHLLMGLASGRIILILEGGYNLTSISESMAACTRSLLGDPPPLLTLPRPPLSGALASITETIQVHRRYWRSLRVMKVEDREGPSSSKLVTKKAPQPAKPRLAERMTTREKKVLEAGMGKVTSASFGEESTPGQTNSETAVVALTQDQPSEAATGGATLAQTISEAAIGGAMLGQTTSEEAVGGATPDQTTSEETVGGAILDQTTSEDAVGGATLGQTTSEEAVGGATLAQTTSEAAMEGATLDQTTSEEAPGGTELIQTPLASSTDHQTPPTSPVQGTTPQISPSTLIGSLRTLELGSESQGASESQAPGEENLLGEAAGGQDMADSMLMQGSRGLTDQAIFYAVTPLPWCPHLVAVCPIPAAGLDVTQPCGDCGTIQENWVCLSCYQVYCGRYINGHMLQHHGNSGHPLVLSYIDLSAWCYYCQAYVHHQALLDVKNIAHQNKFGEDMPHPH

SMILES | half-life [1] [h] | Vd/F [2] [L] | inhibition at 10 min, 10 µM (CYP2C19) [%] | remaining at 1 h [3] [%] | inhibition [4] | pIC50 [5] | pIC50 [6]
COc1cc2nc(-c3ccc(C)o3)cc(NCC3CCN(c4ncc(C(=O)NO)cn4)CC3)c2cc1OC | 3.8 | 4.6 | 5.6 | 50.8 | – | – | –
COc1cc2c(NCC3CCN(c4ncc(C(=O)NO)cn4)CC3)cc(-c3ccc(C)o3)nc2cc1OCCCN1CCCC1 | – | – | – | – | Active | 5.94 | 6.82

Source: ChEMBL document CHEMBL4834403, “Design and Synthesis of Novel Epigenetic Inhibitors Targeting Histone Deacetylases, DNA Methyltransferase 1, and Lysine Methyltransferase G9a with In Vivo Efficacy in Multiple Myeloma” (J Med Chem, 2021)
